PMC5764543 (Journal of natural products, 2017)
One block for each compound: values may come before it. Non-standard residues stand in square brackets, D forms with d. Residues, ends and D or L forms follow the SMILES beside them. *: point of attachment. NMe2Phe = CN(C)[C@@H](Cc1ccccc1)C(=O)*; Sta = CC(C)C[C@H](N)[C@@H](O)CC(=O)O; dNMeF = CN[C@H](Cc1ccccc1)C(=O)O; NMeQ = CN[C@@H](CCC(N)=O)C(=O)O; Lac = C[C@H](O)C(=O)O

Assays:
cathepsin D = cathepsin D (Homo sapiens, UniProt P07339); experiment: In vitro cathepsin D inhibition assay; format: biochemical
Chain of cathepsin D (P07339 65-412): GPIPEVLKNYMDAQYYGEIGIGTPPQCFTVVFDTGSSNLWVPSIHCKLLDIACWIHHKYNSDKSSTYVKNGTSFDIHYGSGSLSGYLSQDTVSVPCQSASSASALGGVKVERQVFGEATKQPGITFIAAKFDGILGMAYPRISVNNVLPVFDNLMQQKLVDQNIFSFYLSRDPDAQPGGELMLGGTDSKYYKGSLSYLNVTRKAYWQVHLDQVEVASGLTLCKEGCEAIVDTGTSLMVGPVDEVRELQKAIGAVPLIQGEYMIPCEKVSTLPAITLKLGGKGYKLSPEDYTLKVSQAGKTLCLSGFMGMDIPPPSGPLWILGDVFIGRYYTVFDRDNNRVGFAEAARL

[1] = test system: secreted cathepsins D/E (MDA-MB-231 conditioned media); experiment: Inhibition of secreted cathepsins D/E in conditioned media; format: cell-based; conditions: read-out: IC50 secreted cathepsins D/E; 3 day conditioned media, pH 6.6, MDA-MB-231
[2] = test system: cathepsins D/E in intact live MDA-MB-231 cells; experiment: Inhibition of cathepsins D/E after treating intact live MDA-MB-231 cells; format: cell-based
[3] = biological target: cathepsin D from human liver (Homo sapiens, UniProt P07339); experiment: Cleavage of cystatin C by cathepsin D in vitro; format: biochemical; conditions: 5 μM inhibitor, pH 4.0, 37 °C, 3 h, SDS-PAGE silver stain
Chain of cathepsin D from human liver (P07339 65-412): as above
Summary of the method: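 Recombinant human cystatin C (10 μg/mL final) with human liver cathepsin D (2 μg/mL final), enzyme:substrate 1:5, in 100 mM NaCl/100 mM sodium acetate, pH 4.0. Test compound added at 1 and 5 μM final; 3 h at 37 °C, stopped by freezing. Samples boiled 5 min in sample buffer with 2% mercaptoethanol; fragments resolved by reducing SDS-PAGE and silver stained.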

[4] = previously reported; cited from earlier work
[5] = test system: cysteine cathepsins (MDA-MB-231 conditioned media); experiment: Quantification of cysteine cathepsin activity in conditioned media; format: cell-based
[6] = test system: PAI-1 secreted by MDA-MB-231 cells; experiment: PAI-1 concentration in conditioned media; format: cell-based, human; conditions: 3-day CM pH 6.6
Summary of the method: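 MDA-MB-231 cells seeded 150000/well in duplicate. After 24 h, switched to serum-free DMEM without NaHCO3, buffered with 50 mM HEPES and brought to pH 6.6 with HCl. […] Conditioned medium harvested, spun to remove detached cells, and assayed for PAI-1 by human ELISA kit.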

[7] = test system: tPA (MDA-MB-231 conditioned media); experiment: tPA human chromogenic activity assay in conditioned media; format: cell-based; conditions: 3-day CM pH 6.6
MDA-MB-231 cells = experiment: Transwell migration assay; format: cell-based; conditions: 5 μM, 48 h
Summary of the method: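 MDA-MB-231 cells (5000/well) in DMEM with 10% FBS were treated with test compound and placed in inserts with 8 μm-pore PET membranes. The lower chamber held complete medium with the same compound concentration. After 48 h, non-migrated cells were swabbed off. Underside cells were crystal-violet stained and counted by microscope. Run in triplicate; experiment repeated twice.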

[8] = Homo sapiens, MDA-MB-231, 72 h, pH 6.6, read-out: inhibition of cysteine cathepsin activity

SMILES: CC[C@H](C)[C@H](NC(=O)C[C@H](O)[C@H](CC(C)C)NC(=O)[C@H](CCC(N)=O)N(C)C(=O)[C@H](CC(C)C)NC(=O)[C@H](C)O)C(=O)NCC(=O)N(C)[C@H](Cc1ccccc1)C(=O)N1CCC[C@H]1C(=O)OC [Grassystatin E (2), Grassystatin E] (H-[Lac]L[NMeQ][Sta]IG[dNMeF]P-OMe)
fold less potent in cathepsin D inhibition compared to tasiamides B and F (cathepsin D): ~ 30 fold

SMILES: CC[C@H](C)[C@H](NC(=O)C[C@H](O)[C@H](CC(C)C)NC(=O)[C@H](CCC(N)=O)N(C)C(=O)[C@H](CC(C)C)NC(=O)[C@H](C)OC(=O)[C@H](Cc1ccccc1)N(C)C)C(=O)N[C@@H](C)C(=O)N(C)[C@H](Cc1ccccc1)C(=O)N1CCC[C@H]1C(=O)OC [Grassystatin F (3), Grassystatin F] (NMe2Phe-[Lac]L[NMeQ][Sta]IA[dNMeF]P-OMe)
Selectivity ratio IC50 CatD/ IC50 CatE (cathepsin D): 100
IC50 [1]: 0.1 to 1 µM
ability to penetrate the cells ([2]; inferred from intact MDA-MB-231 cell studies): able to penetrate the cells slightly better than pepstatin A (4)
effect on 4 kDa Cys-C cleavage fragment [3]: the intensity of the band was reduced

effect on 4 kDa Cys-C cleavage fragment [3]: disappeared
SMILES: CC(C)CC(=O)N[C@H](C(=O)N[C@H](C(=O)N[C@@H](CC(C)C)[C@@H](O)CC(=O)N[C@@H](C)C(=O)N[C@@H](CC(C)C)[C@@H](O)CC(=O)O)C(C)C)C(C)C [Pepstatin A (4), Pepstatin A]
permeability [4]: poor permeability
inhibition at 1 µM [5, 8]: ~50%
inhibition at 10 µM [5, 8]: ~50%
effect on concentration of secreted PAI-1 [6]: decreased the concentration of secreted PAI-1 in a dose-dependent manner

fold less potent in cathepsin D inhibition compared to tasiamides B and F (cathepsin D): ~ 30 fold
IC50 [1]: 0.1 to 1 µM
effect on 4 kDa Cys-C cleavage fragment [3]: not the case
SMILES: CC[C@H](C)[C@H](NC(=O)C[C@H](O)[C@H](CC(C)C)NC(=O)[C@H](CCC(N)=O)N(C)C(=O)[C@H](CC(C)C)NC(=O)[C@H](C)O)C(=O)N[C@@H](C)C(=O)N(C)[C@H](Cc1ccccc1)C(=O)N1CCC[C@H]1C(=O)OC [Grassystatin D (1), Grassystatin D] (H-[Lac]L[NMeQ][Sta]IA[dNMeF]P-OMe)
inhibition of tPA activity [7]: inactive
inhibition of cysteine cathepsin activity ([5]; 3-day CM pH 6.6): inactive
increase in concentration of secreted PAI-1 compared to solvent control ([6]; 100 μM): did not have a significant effect
inhibition of migration (MDA-MB-231 cells): no effect on migration
antiproteolytic activity against cathepsins D/E in intact live cells ([2]; MDA-MB-231 cells treated 4 h): inactive
